Laboratory results taken from ChEMBL document CHEMBL1671843, “Synthesis and SAR of Thiazolylmethylphenyl Glucoside as Novel C-Aryl Glucoside SGLT2 Inhibitors” (ACS Med Chem Lett, 2011).

Key:
[1] = target: T1, Sodium/glucose cotransporter 2 (Homo sapiens, UniProt P31639); assay: Inhibition of human SGLT2 expressed in CHO cells assessed as [14C]-alpha-methyl-D-glucopyranoside uptake after 2 hrs by liquid scintillation counting; type: cell-based
T1 sequence (P31639 whole entry): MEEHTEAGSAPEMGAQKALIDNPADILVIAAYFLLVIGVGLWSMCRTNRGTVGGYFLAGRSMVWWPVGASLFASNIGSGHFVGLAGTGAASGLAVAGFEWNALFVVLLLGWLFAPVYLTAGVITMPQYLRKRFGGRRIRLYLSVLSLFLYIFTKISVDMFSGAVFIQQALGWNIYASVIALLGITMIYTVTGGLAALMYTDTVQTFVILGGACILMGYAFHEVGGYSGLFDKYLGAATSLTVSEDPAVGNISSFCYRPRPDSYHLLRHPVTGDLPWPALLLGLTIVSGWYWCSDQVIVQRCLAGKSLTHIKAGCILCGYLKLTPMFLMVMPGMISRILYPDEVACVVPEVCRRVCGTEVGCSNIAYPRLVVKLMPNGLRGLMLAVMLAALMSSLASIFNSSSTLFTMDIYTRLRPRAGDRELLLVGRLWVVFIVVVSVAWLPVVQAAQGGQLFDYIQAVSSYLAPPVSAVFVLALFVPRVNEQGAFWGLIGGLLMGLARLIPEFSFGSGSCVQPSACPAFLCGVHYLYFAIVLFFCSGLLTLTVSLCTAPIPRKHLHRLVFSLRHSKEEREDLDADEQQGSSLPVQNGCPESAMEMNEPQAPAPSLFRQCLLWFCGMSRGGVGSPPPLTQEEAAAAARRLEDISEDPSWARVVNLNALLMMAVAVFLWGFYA
How it was run: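 Sodium-dependent glucose transport assay against hSGLT2. IC50 was fitted by nonlinear regression. Values are from single determinations.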

Rattus norvegicus [2] = assay: Antidiabetic activity in Sprague-Dawley rat assessed as increase of urine volume at 10 mg/kg, po relative to control; type: functional
How it was run: (§1)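 Normal Sprague-Dawley rats given a single oral dose (1 or 10 mg/kg) against vehicle controls. Urinary glucose excretion and urine volume were measured and expressed as fold over vehicle. Data are means ± SEM, compared to vehicle by one-way ANOVA with Dunnett's post hoc test.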

Rattus norvegicus [3] = assay: Antidiabetic activity in Sprague-Dawley rat assessed as increase of glucose disposal at 10 mg/kg, po relative to control; type: functional; how it was run: as §1
[4] = Cmax in Sprague-Dawley rat at 5 mg/kg, po after 0.38 hrs; type: ADME, organism-based; set-up: dose 5 mg/kg, route oral; settings: in vivo
How it was run: (§2)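 Male Sprague-Dawley rats dosed orally at 5 mg/kg. Measured Cmax with time to Cmax, elimination half-life and oral bioavailability (F).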

[5] = Elimination half life in Sprague-Dawley rat at 5 mg/kg, po; type: ADME, organism-based; set-up: dose 5 mg/kg, route oral; settings: in vivo; how it was run: as §2
[6] = Oral bioavailability in Sprague-Dawley rat at 5 mg/kg; type: ADME, organism-based; settings: in vivo; how it was run: as §2
Rattus norvegicus [7] = assay: Antidiabetic activity in Sprague-Dawley rat assessed as increase of glucose disposal at 1 mg/kg, po relative to control; type: functional; how it was run: as §1
Rattus norvegicus [8] = assay: Antidiabetic activity in Sprague-Dawley rat assessed as increase of urine volume at 1 mg/kg, po relative to control; type: functional; how it was run: as §1
Rattus norvegicus [9] = assay: Antidiabetic activity in Sprague-Dawley rat assessed as increase of urinary glucose excretion at 1 mg/kg, po relative to control; type: functional, Urine
How it was run: (§3)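 Normal Sprague-Dawley rats received a single oral dose of 1 or 10 mg/kg. Urinary glucose excretion was measured and expressed as fold elevation in glucose disposal over vehicle-treated controls. Values are means ± SEM, compared with vehicle by one-way ANOVA with Dunnett's post hoc test. Urine volume was also recorded.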

Rattus norvegicus [10] = assay: Antidiabetic activity in Sprague-Dawley rat assessed as increase of urinary glucose excretion at 10 mg/kg, po relative to control; type: functional, Urine; how it was run: as §3

IC50 [1]	Compound	further results
140 nM	N#Cc1ccc([C@@H]2O[C@H](CO)[C@@H](O)[C@H](O)[C@H]2O)cc1Cc1ncc(-c2ccsc2)s1	
> 10000 nM	O=C(O)c1cnc(Cc2cc([C@@H]3O[C@H](CO)[C@@H](O)[C@H](O)[C@H]3O)ccc2Cl)s1	
19.6 nM	CCCCOc1cnc(Cc2cc([C@@H]3O[C@H](CO)[C@@H](O)[C@H](O)[C@H]3O)ccc2Cl)s1	
1.11 nM	OC[C@H]1O[C@@H](c2ccc(Cl)c(Cc3cnc(-c4ccsc4)s3)c2)[C@H](O)[C@@H](O)[C@@H]1O	
0.772 nM	OC[C@H]1O[C@@H](c2ccc(Cl)c(Cc3ncc(-c4ccsc4)s3)c2)[C@H](O)[C@@H](O)[C@@H]1O	fold change (FC) (Rattus norvegicus [2]): 4.2; fold change (FC) (Rattus norvegicus [3]): 730; Cmax [4]: 1540 ng/mL; half-life [5]: 2.51 h; bioavailability [6]: 15%; fold change (FC) (Rattus norvegicus [7]): 160; fold change (FC) (Rattus norvegicus [8]): 2.5
13.3 nM	OC[C@H]1O[C@@H](c2ccc(Cl)c(Cc3ncc(-c4ccccc4)s3)c2)[C@H](O)[C@@H](O)[C@@H]1O	
	CCOc1ccc(Cc2cc([C@@H]3O[C@H](CO)[C@@H](O)[C@H](O)[C@H]3O)ccc2Cl)cc1 [DAPAGLIFLOZIN]	bioavailability [6]: 88%; fold change (FC) (Rattus norvegicus [8]): 5.7
9.31 nM	OC[C@H]1O[C@@H](c2ccc(Cl)c(Cc3ncc(-c4ccc(-c5ccccc5)cc4)s3)c2)[C@H](O)[C@@H](O)[C@@H]1O	
1.57 nM	OC[C@H]1O[C@@H](c2ccc(Cl)c(Cc3ncc(-c4ccoc4)s3)c2)[C@H](O)[C@@H](O)[C@@H]1O	
3.13 nM	OC[C@H]1O[C@@H](c2ccc(Cl)c(Cc3ncc(-c4nccs4)s3)c2)[C@H](O)[C@@H](O)[C@@H]1O	
7.36 nM	OC[C@H]1O[C@@H](c2ccc(F)c(Cc3ncc(-c4ccsc4)s3)c2)[C@H](O)[C@@H](O)[C@@H]1O	
0.72 nM	OC[C@H]1O[C@@H](c2ccc(Cl)c(Cc3ncc(-c4ccco4)s3)c2)[C@H](O)[C@@H](O)[C@@H]1O	fold change (FC) (Rattus norvegicus [2]): 3.7; fold change (FC) (Rattus norvegicus [9]): 230; bioavailability [6]: 20.6%; fold change (FC) (Rattus norvegicus [10]): 700
6.36 nM	OC[C@H]1O[C@@H](c2ccc(Br)c(Cc3ncc(-c4ccsc4)s3)c2)[C@H](O)[C@@H](O)[C@@H]1O	
12.4 nM	CCCCCCCc1cnc(Cc2cc([C@@H]3O[C@H](CO)[C@@H](O)[C@H](O)[C@H]3O)ccc2Cl)s1	
14.6 nM	OC[C@H]1O[C@@H](c2ccc(C(F)(F)F)c(Cc3ncc(-c4ccsc4)s3)c2)[C@H](O)[C@@H](O)[C@@H]1O	
1.14 nM	OC[C@H]1O[C@@H](c2ccc(Cl)c(Cc3ncc(-c4cccs4)s3)c2)[C@H](O)[C@@H](O)[C@@H]1O	
